biological target: T1, Estrogen receptor (Homo sapiens) (UniProt P03372); test: Relative binding affinity (RBA) for ER alpha (Estrogen receptor alpha) determined by a competitive radiometric binding assay using 10 nM [3H]estradiol as the radioligand; details: not given
T1 sequence (whole entry): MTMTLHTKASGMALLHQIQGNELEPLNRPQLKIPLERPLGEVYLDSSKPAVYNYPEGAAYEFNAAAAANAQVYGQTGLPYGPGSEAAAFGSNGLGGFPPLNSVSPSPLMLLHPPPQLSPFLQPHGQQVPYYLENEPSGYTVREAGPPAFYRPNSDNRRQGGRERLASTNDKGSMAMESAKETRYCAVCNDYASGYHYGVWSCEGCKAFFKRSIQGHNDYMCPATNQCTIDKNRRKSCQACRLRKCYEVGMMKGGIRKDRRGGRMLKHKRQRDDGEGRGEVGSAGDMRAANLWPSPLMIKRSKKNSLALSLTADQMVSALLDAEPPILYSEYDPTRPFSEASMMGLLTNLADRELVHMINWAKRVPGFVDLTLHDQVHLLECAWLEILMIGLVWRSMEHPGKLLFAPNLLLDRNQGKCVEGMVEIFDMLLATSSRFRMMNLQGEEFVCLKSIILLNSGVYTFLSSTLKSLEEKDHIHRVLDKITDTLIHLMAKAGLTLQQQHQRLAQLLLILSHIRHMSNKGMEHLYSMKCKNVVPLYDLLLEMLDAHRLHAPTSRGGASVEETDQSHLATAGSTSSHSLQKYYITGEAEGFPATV
How it was run: (§1)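 Competitive radiometric binding with purified human ERα and 10 nM [3H]estradiol tracer. Bound receptor–ligand complex was adsorbed on hydroxylapatite. Incubation was at 0 °C for 18–24 h. Unlabeled competitors were dissolved in 1:1 DMF:TEA. RBA is expressed relative to estradiol (100%). Duplicate separate experiments were run, with CV <0.3.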

How did the relative binding affinity (RBA) turn out when CCc1c(-c2ccc(O)cc2)oc(-c2ccc(O)cc2)c1-c1ccc(O)cc1 was run?
Its relative binding affinity (RBA) is 140.

With CCc1c(-c2ccc(O)cc2)oc(-c2ccccc2)c1-c1ccccc1 as the molecule, how does the relative binding affinity (RBA) read?
The relative binding affinity (RBA) was 10.8.

For Cc1c(-c2ccc(O)cc2)oc(-c2ccc(O)cc2)c1-c1ccc(O)cc1, which relative binding affinity (RBA) is on record?
The relative binding affinity (RBA) was 40.

For Oc1ccc(-c2oc(-c3ccc(O)cc3)c(-c3ccc(O)cc3)c2-c2ccc(O)cc2)cc1, which relative binding affinity (RBA) is on record?
Its relative binding affinity (RBA) is 8.7.

For CCCc1c(-c2ccc(O)cc2)oc(-c2ccccc2)c1-c1ccc(O)cc1, which relative binding affinity (RBA) is on record?
Its relative binding affinity (RBA) is 140.

For CCc1c(-c2ccccc2)oc(-c2ccc(O)cc2)c1-c1ccccc1, which relative binding affinity (RBA) is on record?
Its relative binding affinity (RBA) is 6.8.

For CCCCc1c(-c2ccc(O)cc2)oc(-c2ccc(O)cc2)c1-c1ccc(O)cc1, which relative binding affinity (RBA) is on record?
The relative binding affinity (RBA) was 21.

With CCc1c(-c2ccccc2)oc(-c2ccccc2)c1-c1ccc(O)cc1 as the molecule, how does the relative binding affinity (RBA) read?
The relative binding affinity (RBA) was 0.15.

With CCc1c(-c2ccc(O)cc2)oc(-c2ccccc2)c1-c1ccc(O)cc1 as the molecule, how does the relative binding affinity (RBA) read?
Its relative binding affinity (RBA) is 82.

With CCc1c(-c2ccc(O)cc2)oc(-c2ccc(O)cc2)c1-c1ccccc1 as the molecule, how does the relative binding affinity (RBA) read?
The relative binding affinity (RBA) was 16.5.

For CCc1c(-c2ccccc2)oc(-c2ccc(O)cc2)c1-c1ccc(O)cc1, which relative binding affinity (RBA) is on record?
The relative binding affinity (RBA) was 14.8.

With CCCc1c(-c2ccc(O)cc2)oc(-c2ccc(O)cc2)c1-c1ccc(O)cc1 as the molecule, how does the relative binding affinity (RBA) read?
The relative binding affinity (RBA) was 100.

biological target: Estrogen receptor beta (Homo sapiens) (UniProt Q92731); test: Relative binding affinity towards estrogen receptor 2 determined by a competitive radiometric binding assay using 10 nM [3H]estradiol as the radioligand; details: not given
Sequence (Q92731 whole entry): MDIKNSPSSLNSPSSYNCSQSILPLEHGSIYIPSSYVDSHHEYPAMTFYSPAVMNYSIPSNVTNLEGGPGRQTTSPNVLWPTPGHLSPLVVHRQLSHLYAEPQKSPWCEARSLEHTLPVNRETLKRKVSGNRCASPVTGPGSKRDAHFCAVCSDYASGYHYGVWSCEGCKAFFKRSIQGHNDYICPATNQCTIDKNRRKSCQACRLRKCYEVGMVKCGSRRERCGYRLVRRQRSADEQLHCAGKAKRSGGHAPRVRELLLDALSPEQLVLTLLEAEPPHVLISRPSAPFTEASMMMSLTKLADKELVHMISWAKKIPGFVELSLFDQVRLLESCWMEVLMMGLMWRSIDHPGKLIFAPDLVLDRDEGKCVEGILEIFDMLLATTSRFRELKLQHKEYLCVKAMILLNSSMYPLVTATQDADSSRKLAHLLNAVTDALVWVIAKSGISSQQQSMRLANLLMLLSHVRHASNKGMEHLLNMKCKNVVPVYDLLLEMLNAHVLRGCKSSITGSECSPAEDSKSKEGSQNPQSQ
How it was run: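 Competitive radiometric binding with purified human ERβ and 10 nM [3H]estradiol tracer. Hydroxylapatite captured the bound complex. Incubation was at 0 °C for 18–24 h. Competitors were dissolved in 1:1 DMF:TEA. RBA is relative to estradiol (100%). Duplicate independent experiments were run, with CV <0.3.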

For CCc1c(-c2ccc(O)cc2)oc(-c2ccccc2)c1-c1ccccc1, which relative binding affinity (RBA) is on record?
Its relative binding affinity (RBA) is 3.4.

Cc1c(-c2ccc(O)cc2)oc(-c2ccc(O)cc2)c1-c1ccc(O)cc1 was tested. Which relative binding affinity (RBA) did it give?
The relative binding affinity (RBA) was 0.62.

For Oc1ccc(-c2oc(-c3ccc(O)cc3)c(-c3ccc(O)cc3)c2-c2ccc(O)cc2)cc1, which relative binding affinity (RBA) is on record?
The relative binding affinity (RBA) was 0.25.

For CCCc1c(-c2ccc(O)cc2)oc(-c2ccccc2)c1-c1ccc(O)cc1, which relative binding affinity (RBA) is on record?
The relative binding affinity (RBA) was 15.

Which relative binding affinity (RBA) does the source give for CCc1c(-c2ccccc2)oc(-c2ccc(O)cc2)c1-c1ccccc1 here?
The relative binding affinity (RBA) was 2.

How did the relative binding affinity (RBA) turn out when CC(C)Cc1c(-c2ccc(O)cc2)nn(-c2ccc(O)cc2)c1-c1ccc(O)cc1 was run?
The relative binding affinity (RBA) was 0.89.

Which relative binding affinity (RBA) does the source give for CCCCc1c(-c2ccc(O)cc2)oc(-c2ccc(O)cc2)c1-c1ccc(O)cc1 here?
The relative binding affinity (RBA) was 3.9.

For CCc1c(-c2ccccc2)oc(-c2ccccc2)c1-c1ccc(O)cc1, which relative binding affinity (RBA) is on record?
The relative binding affinity (RBA) was 0.07.

For CCc1c(-c2ccc(O)cc2)oc(-c2ccccc2)c1-c1ccc(O)cc1, which relative binding affinity (RBA) is on record?
The relative binding affinity (RBA) was 7.1.

CCc1c(-c2ccc(O)cc2)oc(-c2ccc(O)cc2)c1-c1ccccc1 was tested. Which relative binding affinity (RBA) did it give?
The relative binding affinity (RBA) was 3.

Which relative binding affinity (RBA) does the source give for CCc1c(-c2ccccc2)oc(-c2ccc(O)cc2)c1-c1ccc(O)cc1 here?
Its relative binding affinity (RBA) is 4.5.

Which relative binding affinity (RBA) does the source give for CCCc1c(-c2ccc(O)cc2)oc(-c2ccc(O)cc2)c1-c1ccc(O)cc1 here?
The relative binding affinity (RBA) was 1.8.

tested on: Estrogen receptor (Ovis aries); test: Relative binding affinity (RBA) for ER alpha using lamb uterine cytosol determined by a competitive radiometric binding assay using 10 nM [3H]estradiol as the radioligand; details: Uterus

For CCc1c(-c2ccc(O)cc2)oc(-c2ccc(O)cc2)c1-c1ccc(O)cc1, which relative binding affinity (RBA) is on record?
Its relative binding affinity (RBA) is 6.5.

For CCc1c(-c2ccc(O)cc2)oc(-c2ccccc2)c1-c1ccccc1, which relative binding affinity (RBA) is on record?
Its relative binding affinity (RBA) is 0.44.

With Oc1ccc(-c2cc(-c3ccccc3)c(-c3ccc(O)cc3)o2)cc1 as the molecule, how does the relative binding affinity (RBA) read?
Its relative binding affinity (RBA) is 0.13.

Which relative binding affinity (RBA) does the source give for Cc1c(-c2ccc(O)cc2)oc(-c2ccc(O)cc2)c1-c1ccc(O)cc1 here?
Its relative binding affinity (RBA) is 2.9.

For Oc1ccc(-c2oc(-c3ccc(O)cc3)c(-c3ccc(O)cc3)c2-c2ccc(O)cc2)cc1, which relative binding affinity (RBA) is on record?
Its relative binding affinity (RBA) is 0.84.

For Oc1ccc(-c2cc(-c3ccc(O)cc3)c(-c3ccccc3)o2)cc1, which relative binding affinity (RBA) is on record?
The relative binding affinity (RBA) was 0.04.

For CCCc1c(-c2ccc(O)cc2)oc(-c2ccccc2)c1-c1ccc(O)cc1, which relative binding affinity (RBA) is on record?
Its relative binding affinity (RBA) is 3.6.

How did the relative binding affinity (RBA) turn out when CCc1c(-c2ccccc2)oc(-c2ccc(O)cc2)c1-c1ccccc1 was run?
The relative binding affinity (RBA) was 0.1.

CCc1c(-c2ccc(O)cc2)cc(-c2ccccc2)n1-c1ccc(O)cc1 was tested. Which relative binding affinity (RBA) did it give?
The relative binding affinity (RBA) was 0.5.

For CCCCc1c(-c2ccc(O)cc2)oc(-c2ccc(O)cc2)c1-c1ccc(O)cc1, which relative binding affinity (RBA) is on record?
The relative binding affinity (RBA) was 1.3.

Which relative binding affinity (RBA) does the source give for CCc1c(-c2ccccc2)oc(-c2ccccc2)c1-c1ccc(O)cc1 here?
Its relative binding affinity (RBA) is 0.02.

How did the relative binding affinity (RBA) turn out when CCc1c(-c2ccc(O)cc2)oc(-c2ccccc2)c1-c1ccc(O)cc1 was run?
The relative binding affinity (RBA) was 4.6.

For CCc1c(-c2ccc(O)cc2)oc(-c2ccc(O)cc2)c1-c1ccccc1, which relative binding affinity (RBA) is on record?
Its relative binding affinity (RBA) is 0.7.

With CCc1c(-c2ccccc2)oc(-c2ccc(O)cc2)c1-c1ccc(O)cc1 as the molecule, how does the relative binding affinity (RBA) read?
Its relative binding affinity (RBA) is 0.45.

Oc1ccc(-c2cc(-c3ccccc3)c(-c3ccc(O)cc3)s2)cc1 was tested. Which relative binding affinity (RBA) did it give?
The relative binding affinity (RBA) was 0.03.

How did the relative binding affinity (RBA) turn out when CCCc1c(-c2ccc(O)cc2)oc(-c2ccc(O)cc2)c1-c1ccc(O)cc1 was run?
Its relative binding affinity (RBA) is 3.6.

With Oc1ccc(-c2cc(-c3ccc(O)cc3)c(-c3ccccc3)s2)cc1 as the molecule, how does the relative binding affinity (RBA) read?
The relative binding affinity (RBA) was 0.04.

biological target: T1, Estrogen receptor (Homo sapiens); test: Relative binding affinity for Estrogen receptor alpha compared 10 nM [3H]estradiol; details: not given; how it was run: as §1

How did the relative binding affinity (RBA) turn out when CC(C)Cc1c(-c2ccc(O)cc2)nn(-c2ccc(O)cc2)c1-c1ccc(O)cc1 was run?
The relative binding affinity (RBA) was 75.

With CCCc1c(-c2ccc(O)cc2)nn(-c2ccc(O)cc2)c1-c1ccc(O)cc1 as the molecule, how does the relative binding affinity (RBA) read?
Its relative binding affinity (RBA) is 49.

Source: ChEMBL document CHEMBL1134677, “Synthesis and biological evaluation of a novel series of furans: ligands selective for estrogen receptor alpha” (J Med Chem, 2001)
